APP 5'UTR act – activators of APP 5'UTR luciferase reporter, primary screen, SH-SY5Y cells | SH-SY5Y APP 5'UTR luciferase reporter, luminescence; zero percent = DMSO vehicle wells | activation, % at 2 µM | actives 1% (n = 190,000) | AID 1276, 2008;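 active means activation above a set limit, based on mean plus 3 SD of controls, cut at about 140% in these data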
STAT1 act – STAT1 signaling activators, primary screen, cell-based, HTS, luciferase reporter; NIH 3T3 STAT1-luciferase reporter, IFN-gamma, luminescence; 100% = IFN-gamma alone, no compound; activation (% of control), % at 5.5 µM; actives 2.6% (n = 200,000);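 active means activation above the screen-wide mean activation plus 3 SD, cut at about 130% in these data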
STAT3 inh – IL-6 driven STAT3 reporter inhibitors, primary screen, U3A cells, luciferase, luminescence, MLSCN library | IL-6 STAT3-luciferase reporter; host cell line lacks STAT1 | inhibition, % at 5.5 µM | actives 0.89% (n = 190,000) | AID 862, 2007;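 active means inhibition above the mean inhibition across all screened compounds plus 3 SD, cut at about 44% in these data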
NF-kB expr up – activators of NF-kB expression in neurons, primary screen, cell-based, HTS. fold change at 12.5 µM. human neuronal cells, NF-kB reporter expression; hits give high values. actives 1.6% (n = 190,000); in the data active means fold change above about 3.3
STAT3 activator – IL-6 driven STAT3 reporter potentiators, primary screen, U3A cells, luciferase, luminescence, MLSCN library | IL-6 STAT3-luciferase reporter; 100% = signal with IL-6 EC80 alone | activation (% of control), % at 5.6 µM | actives 0.91% (n = 190,000) | AID 871, 2007;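 active means activation above the screen-wide mean of compound activation plus 3 SD, cut at about 130% in these data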
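system = STAT3-luciferase reporter U3A cells | reagent = IL-6 stimulus at 33 ng/mL final | timing = 1 h compound pre-exposure, 6 h IL-6 stimulation, 37 °C | measured by = luminescence | evaluation = % activation versus median of IL-6-stimulated wells | control set = IL-6-only wells as 100% reference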
STAT1 inh – STAT1 signaling inhibitors, primary screen, cell-based, HTS, luciferase reporter | NIH 3T3 STAT1-luciferase reporter, IFN-gamma, luminescence | inhibition, % at 5.5 µM | actives 0.35% (n = 200,000);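 active means inhibition above a set limit, the mean inhibition across all tested compounds plus 3 SD, cut at about 34% in these data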
STAT1 act conf – STAT1 signaling activators, confirmation, cell-based, HTS, luciferase reporter; shares compounds with STAT1 act; NIH 3T3 STAT1-luciferase reporter, IFN-gamma potentiation, luminescence; 100% = IFN-gamma EC80 alone, no compound; activation (% of control), % at 5.7 µM; actives 97% (n = 1,200);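 active means activation above a set limit carried over from the earlier primary STAT1 screen, cut at about 140% in these data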
NFkB act – NF-kB reporter activators, TNF-alpha stimulated, counter-screen for STAT1 activator project, cell-based, HEK293T, luciferase luminescence; actives 43% (n = 1,200); activation (% of control), % at 5.7 µM; 100% = TNF-alpha with vehicle only; AID 1306, 2008; shares compounds with STAT1 act;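 active means activation above the mean of solvent-only control wells plus 3 SD, set per campaign, cut at about 130% in these data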;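 further: TNF-alpha given at a submaximal dose yielding about 80% of full reporter signal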
STAT3 act STAT1c – STAT3 reporter activation by STAT1 hits, confirmation, counter-screen for STAT1 activator project, U3A cells, luciferase, luminescence. shares compounds with STAT1 act. activation (% of control), % at 5.7 µM. actives 46% (n = 1,200). IL-6; cells lack STAT1; 100 = IL-6 alone, no compound effect;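 active means activation above the solvent-only control well mean plus 3 SD, set per plate batch, cut at about 110% in these data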;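 further: higher means more STAT3 reporter activation so hits are non-selective activators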
Each line names hits and unclear results; the compound was inactive in the other large screens (follow-up assays come after a bar, where shown). Sampled rows, rich in hits. Any-hit rate of the full collection: about 4.9%.

CC(C)(C)n1ncc2c(=O)n(CC(=O)OCc3ccccc3)cnc21	none
Cc1ccsc1/C=N\NC(=O)c1cc(C(C)(C)C)[nH]n1	STAT1 act 156.0 | STAT1 act conf 171.3 | NFkB act inactive | STAT3 act STAT1c 117.5
CC(C)n1nc(C(=O)Oc2cccc(Cl)c2Cl)c2ccccc2c1=O	none
Cc1c(N=C2N=C(NC(=O)Nc3ccc(Cl)cc3)c3ccccc32)c(=O)n(-c2ccccc2)n1C	none
CCOc1ccccc1NC1=C(Cl)C(=O)N(c2ccccc2)C1=O	none
C/C(=N\Nc1ccc([N+](=O)[O-])cc1[N+](=O)[O-])C(C)C(C)C (stereo not drawn)	none (no result: NF-kB expr up)
O=C(c1ccccc1)c1ccc(N2CCCC2)cc1	STAT1 act 150.9 | STAT1 act conf 143.3 | NFkB act inactive | STAT3 act STAT1c inactive
Nc1[nH]nc2nc(N3CCCC3)nc(-c3ccccc3)c12	none
Cc1ccc(/C=N/NC(=O)c2ccccn2)s1	STAT1 act 154 | STAT1 act conf 163 | NFkB act inactive | STAT3 act STAT1c inactive
CC1CCN(c2ccccc2NC(=S)NC(=O)C(C)(C)C)CC1	none
CCCc1nn(C)c(C(=O)Nc2ccccc2)c1Cl	APP 5'UTR act 156, STAT1 act 170 | STAT1 act conf 199 | NFkB act inactive | STAT3 act STAT1c inactive
COc1ccc(CNc2nc(-c3cccnc3)nn2S(C)(=O)=O)cc1	none
COc1ccccc1/C=C/C(=O)Nc1ccc2c(c1)CCC2	APP 5'UTR act 176, STAT1 act 161, NF-kB expr up 7.8 | STAT1 act conf 197 | NFkB act 147 | STAT3 act STAT1c 112
COC(=O)C/C=C/[C@@H](C)[C@@H](/C=N/OC[C@@H](C)[C@H](OCc1ccccc1)C(C)C)NS(=O)(=O)c1ccc(C)cc1	none
COc1ccc(NC(=O)/C(Cl)=C(/Cl)S(=O)Cc2ccccc2)cn1 (stereo not drawn)	STAT1 act 204 (no result: APP 5'UTR act) | STAT1 act conf 336 | NFkB act inactive | STAT3 act STAT1c inactive
COc1ccc(NC(=O)c2cc(-c3cccs3)on2)cc1OC	none
COc1cccc(C(=O)Nc2cc3c(cc2Cl)OCCCO3)c1	APP 5'UTR act 136, STAT1 act 160, NF-kB expr up 4.3 | STAT1 act conf 175 | NFkB act inactive | STAT3 act STAT1c inactive
Cc1ccc2nc(Cl)c(/C=N/n3c(C)nnc3C)cc2c1	none
COc1ccc(OC)c(NC(=O)c2ccc(-c3cccs3)cc2)c1	none
CCc1ccc(NC(=O)c2noc3c2CCc2ccccc2-3)cc1	none
NNc1nc2c(F)cc(F)cc2s1	APP 5'UTR act 167, STAT1 act 156 | STAT1 act conf inactive | NFkB act inactive | STAT3 act STAT1c 116
C/C(=N\NC(=O)c1c(Br)cnn1C)c1ccc(NC(=O)c2ccc(F)cc2)cc1	none
Cc1nc2ccc3nc(NC(=O)c4ccco4)sc3c2s1	STAT1 act 164 (no result: NF-kB expr up) | STAT1 act conf 170 | NFkB act inactive | STAT3 act STAT1c inactive
Cc1ccc(/C=C(\C#N)c2nc3ccccc3[nH]2)s1	APP 5'UTR act 215, STAT1 act 162, NF-kB expr up 6.1 | STAT1 act conf 222 | NFkB act 137 | STAT3 act STAT1c inactive
COc1ccc(CCCC(=O)NCc2ccccc2)cc1C	none
CCCCCCCCCCCCCCCC[n+]1cccc2ccccc21	none
Cc1cccc(-c2cc(N)n(-c3ccccc3)n2)c1	APP 5'UTR act 152, STAT1 act 174, NF-kB expr up 5.5 | STAT1 act conf 185 | NFkB act 145 | STAT3 act STAT1c 113
CC(C)(C)c1nnc2sc(SC/C(O)=C(\C#N)c3nc4ccccc4[nH]3)nn2c1=O	none
Cn1c(/C=C/c2ccc([N+](=O)[O-])o2)nc2ccccc2c1=O	STAT1 act 212 | STAT1 act conf inactive | NFkB act 134 | STAT3 act STAT1c inactive
CN(C)c1oc(-c2ccccc2F)nc1C#N	none
COC(=O)Cc1ccc2sc(-c3ccccc3)nc2c1	APP 5'UTR act 173, STAT1 act 157, NF-kB expr up 9.2 | STAT1 act conf 183 | NFkB act inactive | STAT3 act STAT1c inactive
O=C(/C=C/c1ccccc1)Nc1ccc(N2CCCCC2)cc1	STAT1 act 150.9 | STAT1 act conf 168.0 | NFkB act inactive | STAT3 act STAT1c inactive
O=C(/C=C/c1cccc(F)c1)N1CCc2ccccc21	APP 5'UTR act 200, STAT1 act 199 | STAT1 act conf 238 | NFkB act inactive | STAT3 act STAT1c inactive
Cc1cc(C(=O)NCCC2=CCCCC2)c(C)o1	APP 5'UTR act 136, STAT1 act 155 | STAT1 act conf 181 | NFkB act inactive | STAT3 act STAT1c inactive
O=C(COC(=O)C1CCN(S(=O)(=O)c2ccc3c(c2)OCCO3)CC1)Nc1ccc(C(F)(F)F)cc1	none
CCNC(=O)NC(=O)COC(=O)CCc1nc(=O)c2ccccc2n1C	none
Cn1ccsc1=NC(=O)c1ccc(Cl)cc1	STAT1 act 156 | STAT1 act conf 166 | NFkB act inactive | STAT3 act STAT1c 118
O=C(O)c1ccc(N/N=C/C=C/c2ccccc2[N+](=O)[O-])cc1	STAT1 act 163 | STAT1 act conf 177 | NFkB act 139 | STAT3 act STAT1c 129
Oc1[nH]c2ccccc2c1N=Nc1nc2ccccc2s1	STAT1 act 155, NF-kB expr up 3.7 (no result: APP 5'UTR act) | STAT1 act conf 208 | NFkB act 136 | STAT3 act STAT1c 131
